# Screens (PubChem BioAssay)
# Only some compounds are listed: those with a hit (about 1.8% of all), similar ones and a draw of the others.
# A3G deaminase = APOBEC3G (human) deaminase inhibition | recombinant A3G, ssDNA deamination FAM/TAMRA fluorescence | inhibition, % at 20 µM | actives 0.28% (n = 330,000);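 active = inhibition of at least 40% at 20 µM, with no more than 30% in the related APOBEC3A deaminase screen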;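 note: plate controls were DMSO wells with A3G for no effect and wells lacking A3G enzyme for full effect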
# APOBEC3A inh = blocks human APOBEC3A ssDNA deamination | P31941 | recombinant A3A, FAM/TAMRA ssDNA deamination fluorescence | inhibition, % at 20 µM | actives 0.41% (n = 330,000) | AID 493011;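 active = at least 40% inhibition at 20 µM here, with at most 30% in a related deaminase screen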;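 note: plate controls were A3A with DMSO for no effect and wells lacking A3A enzyme for full effect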
# PHOSPHO1 inh = inhibitors of human PHOSPHO1 phosphatase; actives 1.1% (n = 290,000); Q8TCT1; AID 1565; inhibition, % at 13.3 µM; recombinant PHOSPHO1, absorbance phosphatase assay; in the data active = inhibition above about 60%
# pCIP destab = p/CIP protein destabilization; actives 0.01% (n = 290,000); Q05BA5; F442A p/CIP-EGFP cells, EGFP fluorescence, 16 h; decrease of EGFP signal, % at 10 µM;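 active = EGFP signal decrease of at least 30% at 10 µM or well 3 SD below plate mean, unless failing retest; inactive = the rest, including hits failing retest or dose response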
# Target sequence (Q05BA5 1-1403): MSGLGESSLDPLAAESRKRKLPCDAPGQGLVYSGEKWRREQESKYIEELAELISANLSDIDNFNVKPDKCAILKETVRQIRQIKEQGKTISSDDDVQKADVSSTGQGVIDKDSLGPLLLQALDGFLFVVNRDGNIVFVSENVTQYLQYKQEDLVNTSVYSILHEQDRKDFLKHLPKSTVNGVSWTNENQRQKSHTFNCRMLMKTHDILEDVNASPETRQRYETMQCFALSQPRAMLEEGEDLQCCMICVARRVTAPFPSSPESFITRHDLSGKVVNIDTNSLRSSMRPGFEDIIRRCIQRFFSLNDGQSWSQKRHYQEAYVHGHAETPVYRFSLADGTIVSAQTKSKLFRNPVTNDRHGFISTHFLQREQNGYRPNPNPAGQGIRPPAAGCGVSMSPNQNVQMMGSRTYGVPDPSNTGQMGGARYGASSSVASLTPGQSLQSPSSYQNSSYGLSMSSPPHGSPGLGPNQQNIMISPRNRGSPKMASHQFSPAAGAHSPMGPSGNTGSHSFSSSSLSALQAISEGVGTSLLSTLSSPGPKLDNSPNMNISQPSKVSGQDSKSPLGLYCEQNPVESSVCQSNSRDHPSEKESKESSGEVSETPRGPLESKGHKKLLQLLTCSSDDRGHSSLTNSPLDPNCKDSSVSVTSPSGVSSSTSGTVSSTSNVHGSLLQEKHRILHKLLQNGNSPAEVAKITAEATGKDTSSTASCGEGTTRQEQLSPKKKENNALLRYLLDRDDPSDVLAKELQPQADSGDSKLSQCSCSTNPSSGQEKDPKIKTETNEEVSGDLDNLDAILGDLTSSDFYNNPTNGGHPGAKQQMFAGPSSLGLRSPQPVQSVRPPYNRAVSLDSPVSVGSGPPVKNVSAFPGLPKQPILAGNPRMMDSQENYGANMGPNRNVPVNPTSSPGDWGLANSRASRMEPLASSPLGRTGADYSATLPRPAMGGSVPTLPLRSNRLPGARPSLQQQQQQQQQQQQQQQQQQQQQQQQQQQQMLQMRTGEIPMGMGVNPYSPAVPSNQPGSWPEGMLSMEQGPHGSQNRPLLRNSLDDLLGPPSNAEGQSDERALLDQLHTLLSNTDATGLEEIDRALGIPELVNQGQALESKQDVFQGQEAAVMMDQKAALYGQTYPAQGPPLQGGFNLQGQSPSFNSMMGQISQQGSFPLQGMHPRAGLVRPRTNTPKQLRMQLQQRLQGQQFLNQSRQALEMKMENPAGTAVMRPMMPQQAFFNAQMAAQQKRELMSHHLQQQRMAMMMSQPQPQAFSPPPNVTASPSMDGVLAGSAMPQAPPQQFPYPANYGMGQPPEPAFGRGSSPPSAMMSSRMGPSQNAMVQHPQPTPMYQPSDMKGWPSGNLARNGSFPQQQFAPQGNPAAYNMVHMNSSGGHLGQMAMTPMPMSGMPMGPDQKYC
# Tb MetRS inh = Trypanosoma brucei MetRS inhibition | actives 0.4% (n = 360,000) | purified T. brucei MetRS, ATP depletion, Kinase-Glo luminescence | AID 624268 | inhibition, % at 11.9 µM;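 active = inhibition above a per-plate cutoff of the control wells' mean inhibition plus 3 SD, cut at about 5.5% in these data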;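 note: 0% = DMSO wells median and 100% = median of wells with control inhibitor compound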
#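 Dosing: 11.9 µM single point; system: parasite MetRS enzyme; technique: luminescence of leftover ATP; times: 15 min enzyme-compound preincubation, 2 h reaction, 10 min detection, 25 °C; replicates: each compound tested once; read-out basis: percent inhibition relative to median high and low control wells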
# * hit, by the source's call; / = no result shown.
SMILES,A3G deaminase,APOBEC3A inh,PHOSPHO1 inh,pCIP destab,Tb MetRS inh
CN1/C(=C\C=N\O)C(C)(C)c2ccccc21,-1.4,2.4,16.1,-10.2,-0.2
Fc1ccc(-c2n[nH]c(=S)n2CC2CCCO2)cc1 (stereo not given),36.3,-0.1,87.8*,-1.0,-0.4
COc1cc(C(=O)N2CCCCC2c2cc(C(=O)NC(C)C)no2)cc(OC)c1C (stereo not given),/,/,/,/,0.2
COC(=O)c1cccc(NC(=O)Cc2nc(-c3ccccc3)sc2-c2ccc(C)cc2)c1,-2.0,-0.2,14.0,0.9,-0.1
Cc1c(NC(=O)COC(=O)c2cc3c4ccccc4n(C)c3s2)c(=O)n(-c2ccccc2)n1C,-1.2,-0.7,62.2*,-8.6,0.0
Cc1c(C)c2ccc(OC(C)C(=O)NC3CC(C)(C)NC(C)(C)C3)cc2oc1=O (stereo not given),-8.1,-2.2,69.7*,-7.2,0.0
Cc1ccc(/C(C#N)=C\c2ccc(N3CCOCC3)o2)cc1,15.5,0.9,62.4*,-2.6,0.8
COc1ccc(-n2nnnc2C(c2cccs2)N2CCN(C/C=C/c3ccccc3)CC2)cc1 (stereo not given),/,/,/,/,0.1
CCn1c(N)c(C(=O)N2CCOCC2)sc1=S,12.8,-2.0,68.7*,-7.3,0.2
CCN1CCN(C(c2ccc(OC)cc2)c2nnnn2Cc2ccc3c(c2)OCO3)CC1 (stereo not given),-11.2,-4.2,45.4,-5.0,-0.5
O=C(CC1CCCC1)NNC(=O)c1ccc(Br)cc1,-9.1,-5.3,/,/,-0.3
Cc1ccccc1-n1c(=O)/c(=C\c2ccco2)s/c1=C(/C#N)C(=O)Nc1ccccc1,-4.6,0.9,83.3*,-20.1,-0.6
CCCCC(=O)NC(=S)NNC(=O)CC#N,8.6,-4.5,95.4*,-14.0,-0.1
C=CCn1c(Cc2cccs2)nnc1SCC(=O)c1ccc2ccccc2c1,-7.9,-1.2,53.4,8.5,-0.1
Cc1cc(O)c(C(C)C)cc1N=C1CSC(=O)N1,-3.8,-3.1,86.6*,-13.4,-0.2
CCOCc1cnc(C)nc1NCC(=O)c1c(C)n(C)c2ccc(OC)cc12,/,/,92.3*,-5.4,-1.9
NS(=O)(=O)c1ccc(CNC(=O)Cc2ccccc2[N+](=O)[O-])cc1,-3.8,-1.0,44.0,-7.9,-0.2
CCOC(=O)c1cc2c(=O)n3cccc(C)c3nc2n(Cc2ccccc2Cl)c1=N,/,/,17.2,-15.1,/
CCn1c(C)nnc1SCC(=O)Nc1nccs1,-9.5,-2.7,40.5,-5.5,-0.8
Cc1cccc(C)c1NC(=O)CN(C)CC(=O)Nc1cc(Cl)ccc1C#N,1.7,1.6,18.3,5.7,-0.4
CCc1ccc(N(CC(=O)Nc2ccccc2C(=O)N2CCCC2)S(C)(=O)=O)cc1,-3.3,-1.1,23.3,-3.4,-0.5
COc1ccc(-c2[nH]ncc2CN(C)CCc2c(C)n[nH]c2C)c(F)c1,0.6,0.4,67.1*,-5.9,-1.1
Clc1ccccc1-c1nn2c(Cn3cnc4ccccc43)nnc2s1,28.3,6.2,83.7*,-1.4,0.2
CC(C)C1Cc2c(C#N)c(N)sc(=S)c2CO1 (stereo not given),12.3,1.3,88.6*,-11.0,0.1
CCC(C(=O)NC1CC1)n1nc(C)c2c(C)n(-c3ccccc3)nc2c1=O (stereo not given),4.0,1.1,64.7*,5.4,0.2
SMILES,A3G deaminase,APOBEC3A inh,PHOSPHO1 inh,pCIP destab,Tb MetRS inh
c1ccc(-c2nn3c(Cn4nnc5ccccc54)nnc3s2)nc1,18.8,1.7,41.4,-10.4,0.1
O=C(Nc1ccc(F)cc1)C(=O)c1c(O)[nH]c2ccc([N+](=O)[O-])cc12,0.2,2.5,-22.6,7.1,-1.3
COc1ccc(NS(=O)(=O)c2ccc(N3CCCC3)c(N)c2)cc1,-2.9,-3.5,31.9,-13.1,0.1
Cc1noc(C)c1CSc1nnc(-c2ccccc2)n1N,3.2,-3.3,97.4*,-3.2,0.4
COc1ccc2cc(C(=O)C3CCCN(Cc4cnc(N5CCOCC5)s4)C3)ccc2c1 (stereo not given),-5.9,2.6,60.1*,-15.8,-0.2
Cc1nc(N)sc1-c1csc(N(C)c2ccc(O)cc2)n1,-1.7,0.9,84.9*,-9.6,0.5
COc1ccccc1OCc1nnc(SCC(=O)NCc2ccco2)n1Cc1ccco1,-0.2,10.6,65.4*,-2.2,-0.9
CCc1nnc(NC(=O)CSc2ccc(-c3ccco3)nn2)s1,12.9,24.1,72.1*,3.9,-0.8
